Data published in ChEMBL document CHEMBL2150903, “Synthesis and screening of novel vitamin E derivatives for anticancer functions” (Eur J Med Chem, 2012).
Active and inactive are the calls of the source. The rule behind the calls is not given here.

Assays:
Format in all cases: functional, cell-based
[1] = species on record: Mus musculus; assay: Induction of apoptosis in mouse 66cl-4GFP cells assessed as PARP cleavage at 20 uM after 15 hrs by Western blot analysis
Outline: (§1)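 Cells grown in MEM with 10% FBS, glutamine, penicillin/streptomycin, non-essential amino acids and 2× MEM vitamins; serum cut to 2% for treatment. Compounds dissolved in DMSO (40 mM stock); DMSO vehicle control. Treatment 15 h, then Western blot of whole-cell extracts for PARP cleavage. Primary antibody in 0.1% BSA/TBST overnight at 4 °C, then HRP-conjugated secondary. Two separate experiments.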

[2] = system: MDA-MB-231; assay: Induction of apoptosis in human MDA-MB-231 cells assessed as PARP cleavage at 20 uM after 15 hrs by Western blot analysis; outline: as §1
[3] = system: MCF7; assay: Induction of apoptosis in human MCF7 cells assessed as PARP cleavage at 20 uM after 15 hrs by Western blot analysis; outline: as §1
[4] = system: MCF7; assay: Induction of apoptosis in human MCF7 cells at 40 uM by AnnexinV/PI/FITC-based flow cytometric analysis
[5] = system: MDA-MB-231; assay: Induction of apoptosis in human MDA-MB-231 cells at 20 and 40 uM by […]
[6] = system: MDA-MB-231; assay: Induction of apoptosis in human MDA-MB-231 cells by AnnexinV/PI/FITC-based flow cytometric analysis
[7] = system: MCF7; assay: Induction of apoptosis in human MCF7 cells by AnnexinV/PI/FITC-based flow cytometric analysis
[8] = system: MCF7; assay: Induction of apoptosis in human MCF7 cells at 20 uM by AnnexinV/PI/FITC-based flow cytometric analysis

Row | EC50 [6] | EC50 [7] | Compound | Activity [1] | Activity [2] | Activity [3] | Activity [4] | Activity [5] | Activity [8]
1 |  |  | CC(C)CCC[C@@H](C)CCC[C@@H](C)CCC[C@]1(C)CCc2cc(O)c(F)cc2O1 | inactive | inactive | inactive |  |  | 
2 | 18 µM | 21 µM | Cc1c(C)c2c(c(C)c1OCC(=O)O)CC[C@@](C)(COCCC(C)CCCC(C)CCCC(C)C)O2 (mixture of isomers) | Active | Active | Active | Active | Active | Active
3 | 16 µM | 29 µM | Cc1c(C)c2c(c(C)c1OCC(=O)O)CC[C@](C)(COCCC(C)CCCC(C)CCCC(C)C)O2 (mixture of isomers) | Active | Active | Active | Active | Active | 
4 | 34 µM | 60 µM | CC(C)CCCC(C)CCCC(C)CCCC1(C)CCc2cc(OCC(=O)O)c(F)cc2O1 (racemic) | Active |  | Active |  |  | 
5 | 27 µM | 35 µM | CC(C)CCCC(C)CCCC(C)CCOCC1(C)CCc2cc(OCC(=O)O)c(F)cc2O1 (racemic) | Active | Active | Active | Active | Active | 
6 |  |  | CC(C)CCCC(C)CCCC(C)CCOCC1(C)CCc2cc(O)c(F)cc2O1 (racemic) |  |  | Active |  |  | 
7 | 35 µM | 51 µM | Cc1c(C)c2c(c(C)c1OCC(=O)O)CC[C@@](C)(CCC[C@H](C)CCC[C@H](C)CCCC(C)C)O2 [.ALPHA.-TOCOPHERYLOXYACETIC ACID] | Active | Active | Active | Active | Active | Active
